In series [1] the test system is Tumor Cell line. In words: Evaluated in vitro for the log10 molecular concentration that caused 50 % inhibition of tumor growth of 60 human tumor cell lines. Format: functional, cell-based. Put shortly:
(§1)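 Cells preincubated 24 h, then exposed to the agent at five 10-fold dilutions (0.01–100 μM for the platinum complexes) for 48 h. Cells fixed in situ and stained; solubilized stain read spectrophotometrically. Panel of leukemia, non-small-cell lung, ovarian and renal lines. Log GI50 or TGI taken per cell line in one experiment, then averaged across lines.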

The test system of series [2] is Tumor Cell line. In words: Evaluated in vitro for the log10 molecular concentration that caused […] tumor growth of 60 human tumor cell lines. Format: functional, cell-based. Put shortly:
as §1

Series [3] concerns Tumor Cell line. The series is described as follows: The compound was evaluated in vitro for the log10 molecular concentration that caused 50 % of 60 human tumor cell line kills. The class given is ADME, cell-based. In short, it runs like this:
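Human tumor cell lines (leukemia, non-small-cell lung, ovarian, renal) were preincubated 24 h. Platinum complexes were then added as five 10-fold dilutions, 0.01–100 μM, for 48 h, followed by in situ fixation and staining, with solubilized stain read spectrophotometrically. Log LC50 (50% cell kill) was averaged across cell lines within one experiment.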

Usually GI50 stands for the concentration at which growth is held to half of that of the control. Read a high GI50 as lower sensitivity of the cells. Broadly, the TGI is the concentration at which net growth stops. Lower therefore signals greater sensitivity of the cells. On to “[Bis(aminomethyl)ethylmethylsilane]tetrachloroplatinum(IV)”, for which it took 6.17 µM to inhibit growth in series [1] by half (GI50). The TGI in series [2] was 39.8 µM.

On to “[Bis(aminomethyl)pentamethylenesilane]dichloropaltinum(II) [listing 1 of 2 here]”, for which, in series [3], the “Log LC50” value is given as > -4.01.

For “[Bis(aminomethyl)pentamethylenesilane]dichloropaltinum(II) [listing 2 of 2 here]”, the GI50 in series [1] was 11.7 µM. Further, in series [2], total growth inhibition (TGI) required 67.6 µM.

“[Bis(aminomethyl)pentamethylenesilane]tetrachloropaltinum(IV) [listing 1 of 2 here]”: the “Log LC50” value in series [3] is recorded as > -4.01.

In turn, “[Bis(aminomethyl)pentamethylenesilane]tetrachloropaltinum(IV) [listing 2 of 2 here]” gave a GI50 in series [1] of 4.17 µM. In series [2], the TGI was determined as 50.1 µM.

In the case of “[Bis(aminomethyl)tetramethylenesilane]dichloropaltinum(II) [listing 1 of 2 here]”, the “Log LC50” value in series [3] is reported as > -4.

With “[Bis(aminomethyl)tetramethylenesilane]dichloropaltinum(II) [listing 2 of 2 here]”, the GI50 in series [1] was found to be 25.7 µM. Further, the TGI in series [2] is 89.1 µM.

Consider “[Bis(aminomethyl)tetramethylenesilane]tetrachloropaltinum(IV) [listing 1 of 2 here]”, for which the “Log LC50” value in series [3] is recorded as > -4.

Substance “[Bis(aminomethyl)tetramethylenesilane]tetrachloropaltinum(IV) [listing 2 of 2 here]” came in with a GI50 in series [1] of 4.47 µM. In series [2], this substance registered a TGI of 49 µM.

Regarding “cis-Bis[[(trimethylsilyl)methyl]amino]tetrachloroplatinum(IV) [listing 1 of 2 here]”, in series [3], the “Log LC50” value is recorded as > -4.06.

Regarding “cis-Bis[[(trimethylsilyl)methyl]amino]tetrachloroplatinum(IV) [listing 2 of 2 here]”, the GI50 in series [1] worked out at 5.89 µM. This substance gave a TGI in series [2] of 22.9 µM.

For the origin of these results see ChEMBL document CHEMBL1128557, “Synthesis, antitumor activity, and chemical properties of silaplatin and related platinum (II) and platinum (IV) complexes derived from beta-silyl amines” (J Med Chem, 1995).
